Test results from ChEMBL document CHEMBL5303300, “EUbOPEN Chemogenomics Library - Multiplex” (2023).
Where “and” joins values, the source holds several entries; their conditions need not be identical. Equal values may be shown once.

System: HEK-293T
Assay: Multiplex assay against HEK293T
Type: toxicity, cell-based
Conditions: human, number of replicates 2
Method in brief: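 Live cells were stained at seeding with Hoechst33342, BioTracker Green Microtubule Cytoskeleton Dye, MitoTracker Red and Annexin V Alexa Fluor 680. Following compound addition, they were imaged on a CQ1 microscope at 37°C and 5% CO2 and gated by CellPathfinder machine learning into Hoechst high-intensity objects or normal cells, with normal cells split into healthy, pyknosed or fragmented nuclei and pyknosed cells into mitotic or apoptotic. Tubulin, mitochondrial-mass and membrane-permeability phenotypes are per cents of healthy-nucleus cells.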

[1] = 12 h, 1 µM, compound concentration 1 uM
[2] = 12 h, 10 µM, compound concentration 10 uM
[3] = 24 h, 1 µM, compound concentration 1 uM
[4] = 24 h, 10 µM, compound concentration 10 uM
[5] = 48 h, 1 µM, compound concentration 1 uM
[6] = 48 h, 10 µM, compound concentration 10 uM

## Cn1cc(-n2cnc3c(NCc4nc5cc(Cl)c(Cl)cc5[nH]4)nc(N4CCOCC4)nc32)cn1
[1]
  Population Apoptotic (%): 69% and 59%
  Population Fragmented Nuclei (%): 3% and 5%
  Population Healthy Nuclei (%): 76% and 75%
  Population Hoechst High Intensity Objects (%): 16% and 17%
  Population Membrane Permeable-Phenotype (%): 3% and 1%
  Population Mitochondria Different-Phenotype (%): 65% and 66%
  Population Mitotic Cells (%): 30% and 40%
  Population Normal (%): 83% and 82%
  Population Pyknosed Nuclei (%): 20% and 19%
  Population Tubulin-Different-Phenotype (%): 83% and 84%
  Total Cell Count: 293 and 335
[2]
  Population Apoptotic (%): 71% and 65%
  Population Fragmented Nuclei (%): 4% and 2%
  Population Healthy Nuclei (%): 78% and 76%
  Population Hoechst High Intensity Objects (%): 18% and 12%
  Population Membrane Permeable-Phenotype (%): 1% and 2%
  Population Mitochondria Different-Phenotype (%): 77% and 73%
  Population Mitotic Cells (%): 28% and 34%
  Population Normal (%): 81% and 87%
  Population Pyknosed Nuclei (%): 16% and 20%
  Population Tubulin-Different-Phenotype (%): 95% and 96%
  Total Cell Count: 262 and 266
[3]
  Population Apoptotic (%): 72% and 66%
  Population Fragmented Nuclei (%): 2% and 4%
  Population Healthy Nuclei (%): 72% and 74%
  Population Hoechst High Intensity Objects (%): 25% and 27%
  Population Membrane Permeable-Phenotype (%): 3% and 0%
  Population Mitochondria Different-Phenotype (%): 75% and 82%
  Population Mitotic Cells (%): 27% and 33%
  Population Normal (%): 74% and 72%
  Population Pyknosed Nuclei (%): 25% and 20%
  Population Tubulin-Different-Phenotype (%): 78% and 89%
  Total Cell Count: 256 and 257
[4]
  Population Apoptotic (%): 69% and 85%
  Population Fragmented Nuclei (%): 2% and 5%
  Population Healthy Nuclei (%): 81% and 80%
  Population Hoechst High Intensity Objects (%): 21% and 11%
  Population Membrane Permeable-Phenotype (%): 2% and 0%
  Population Mitochondria Different-Phenotype (%): 87% and 88%
  Population Mitotic Cells (%): 30% and 14%
  Population Normal (%): 78% and 88%
  Population Pyknosed Nuclei (%): 15% and 13%
  Population Tubulin-Different-Phenotype (%): 92% and 95%
  Total Cell Count: 217
[5]
  Population Apoptotic (%): 69% and 62%
  Population Fragmented Nuclei (%): 7% and 6%
  Population Healthy Nuclei (%): 69% and 74%
  Population Hoechst High Intensity Objects (%): 20% and 29%
  Population Membrane Permeable-Phenotype (%): 5% and 1%
  Population Mitochondria Different-Phenotype (%): 66% and 78%
  Population Mitotic Cells (%): 30% and 37%
  Population Normal (%): 79% and 70%
  Population Pyknosed Nuclei (%): 22% and 19%
  Population Tubulin-Different-Phenotype (%): 75% and 87%
  Total Cell Count: 308 and 317
[6]
  Population Apoptotic (%): 70% and 84%
  Population Fragmented Nuclei (%): 5%
  Population Healthy Nuclei (%): 78% and 70%
  Population Hoechst High Intensity Objects (%): 17% and 11%
  Population Membrane Permeable-Phenotype (%): 1% and 2%
  Population Mitochondria Different-Phenotype (%): 89% and 87%
  Population Mitotic Cells (%): 29% and 16%
  Population Normal (%): 82% and 88%
  Population Pyknosed Nuclei (%): 16% and 23%
  Population Tubulin-Different-Phenotype (%): 94% and 93%
  Total Cell Count: 275 and 237

## CS(=O)(=O)c1ccc(C(=O)Nc2cccc(COc3ccc(Br)cc3CN3CC[C@@H](O)C3)c2)c(Cl)c1.O=CO
[1]
  Population Apoptotic (%): 57% and 47%
  Population Healthy Nuclei (%): 78% and 79%
  Population Mitotic Cells (%): 42% and 52%
  Total Cell Count: 501 and 560
[2]
  Population Apoptotic (%): 44% and 57%
  Population Healthy Nuclei (%): 87% and 85%
  Population Mitotic Cells (%): 55% and 42%
  Total Cell Count: 619 and 489
[3]
  Population Apoptotic (%): 54% and 48%
  Population Healthy Nuclei (%): 84% and 83%
  Population Mitotic Cells (%): 45% and 51%
  Total Cell Count: 735 and 812
[4]
  Population Apoptotic (%): 50% and 66%
  Population Healthy Nuclei (%): 85% and 84%
  Population Mitotic Cells (%): 50% and 33%
  Total Cell Count: 658 and 521
[5]
  Population Apoptotic (%): 30% and 25%
  Population Healthy Nuclei (%): 85%
  Population Mitotic Cells (%): 69% and 75%
  Total Cell Count: 1702 and 1674
[6]
  Population Apoptotic (%): 40% and 59%
  Population Healthy Nuclei (%): 85%
  Population Mitotic Cells (%): 60% and 40%
  Total Cell Count: 998 and 697

## CS(=O)(=O)c1ccc(C(=O)Nc2cc(F)cc(COc3ccc(Br)cc3CN3CC[C@H](O)C3)c2)c(Cl)c1.O=CO
[1]
  Population Apoptotic (%): 63%
  Population Healthy Nuclei (%): 81% and 82%
  Population Mitotic Cells (%): 45% and 36%
  Population Pyknosed Nuclei (%): 16% and 13%
  Total Cell Count: 543 and 646
[2]
  Population Apoptotic (%): 68% and 69%
  Population Healthy Nuclei (%): 83% and 84%
  Population Mitotic Cells (%): 31% and 30%
  Population Pyknosed Nuclei (%): 13%
  Total Cell Count: 462 and 578
[3]
  Population Apoptotic (%): 60% and 50%
  Population Healthy Nuclei (%): 82%
  Population Mitotic Cells (%): 39% and 49%
  Total Cell Count: 757 and 913
[4]
  Population Apoptotic (%): 70%
  Population Healthy Nuclei (%): 79% and 83%
  Population Mitotic Cells (%): 29%
  Population Pyknosed Nuclei (%): 17%
  Total Cell Count: 505 and 555
[5]
  Population Apoptotic (%): 34% and 23%
  Population Healthy Nuclei (%): 85%
  Population Mitotic Cells (%): 65% and 76%
  Population Pyknosed Nuclei (%): 3% and 4%
  Total Cell Count: 1715 and 1868
[6]
  Population Apoptotic (%): 54% and 57%
  Population Healthy Nuclei (%): 85% and 80%
  Population Mitotic Cells (%): 46% and 42%
  Population Pyknosed Nuclei (%): 8% and 10%
  Total Cell Count: 633 and 761

## CS(=O)(=O)c1ccc(C(=O)Nc2cccc(COc3ccc(Br)cc3CN3CC[C@H](O)C3)c2)cc1.O=CO
[1]
  Population Apoptotic (%): 50% and 69%
  Population Fragmented Nuclei (%): 2% and 3%
  Population Healthy Nuclei (%): 72% and 70%
  Population Normal (%): 87% and 88%
  Total Cell Count: 490 and 407
[2]
  Population Apoptotic (%): 46%
  Population Fragmented Nuclei (%): 3% and 2%
  Population Healthy Nuclei (%): 85%
  Population Normal (%): 93% and 94%
  Total Cell Count: 467 and 532
[3]
  Population Fragmented Nuclei (%): 6% and 5%
  Population Healthy Nuclei (%): 79% and 76%
  Population Normal (%): 89% and 90%
  Total Cell Count: 663 and 599
[4]
  Population Apoptotic (%): 57% and 66%
  Population Fragmented Nuclei (%): 3% and 4%
  Population Healthy Nuclei (%): 80% and 85%
  Population Normal (%): 95% and 91%
  Total Cell Count: 543 and 659
[5]
  Population Apoptotic (%): 46%
  Population Fragmented Nuclei (%): 13% and 10%
  Population Healthy Nuclei (%): 80% and 84%
  Population Normal (%): 90%
  Total Cell Count: 1404 and 1241
[6]
  Population Apoptotic (%): 32%
  Population Fragmented Nuclei (%): 5% and 6%
  Population Healthy Nuclei (%): 86%
  Population Normal (%): 93% and 92%
  Total Cell Count: 812 and 937

## CS(=O)(=O)c1ccc(C(=O)Nc2cccc(COc3ccc(Br)cc3CN3CCC[C@H](O)C3)c2)c(Cl)c1.O=CO
[1]
  Population Healthy Nuclei (%): 82%
  Population Mitotic Cells (%): 45% and 44%
  Total Cell Count: 629 and 598
[2]
  Population Healthy Nuclei (%): 85% and 88%
  Population Mitotic Cells (%): 38% and 41%
  Total Cell Count: 549 and 638
[3]
  Population Healthy Nuclei (%): 83% and 85%
  Population Mitotic Cells (%): 60% and 48%
  Total Cell Count: 967 and 829
[4]
  Population Healthy Nuclei (%): 83% and 85%
  Population Mitotic Cells (%): 49% and 30%
  Total Cell Count: 569 and 612
[5]
  Population Healthy Nuclei (%): 82% and 86%
  Population Mitotic Cells (%): 82% and 78%
  Total Cell Count: 2080 and 1482
[6]
  Population Healthy Nuclei (%): 86% and 84%
  Population Mitotic Cells (%): 62% and 45%
  Total Cell Count: 820 and 907

## CS(=O)(=O)c1ccc(C(=O)Nc2cccc(COc3ccc(Br)cc3CN[C@H]3CCC[C@@H]3O)c2)c(Cl)c1.O=CO
[1]
  Population Apoptotic (%): 63% and 58%
  Population Healthy Nuclei (%): 76% and 80%
  Population Mitotic Cells (%): 36% and 41%
  Population Normal (%): 91% and 92%
  Total Cell Count: 550 and 522
[2]
  Population Apoptotic (%): 66% and 59%
  Population Healthy Nuclei (%): 84% and 88%
  Population Mitotic Cells (%): 33% and 40%
  Population Normal (%): 91% and 90%
  Total Cell Count: 631 and 603
[3]
  Population Apoptotic (%): 55% and 58%
  Population Healthy Nuclei (%): 80% and 83%
  Population Mitotic Cells (%): 44% and 41%
  Population Normal (%): 90%
  Total Cell Count: 792 and 800
[4]
  Population Apoptotic (%): 60% and 67%
  Population Healthy Nuclei (%): 85% and 79%
  Population Mitotic Cells (%): 39% and 32%
  Population Normal (%): 91% and 87%
  Total Cell Count: 623 and 546
[5]
  Population Apoptotic (%): 20% and 29%
  Population Healthy Nuclei (%): 86% and 87%
  Population Mitotic Cells (%): 79% and 70%
  Population Normal (%): 91% and 92%
  Total Cell Count: 1777 and 1587
[6]
  Population Apoptotic (%): 60% and 78%
  Population Healthy Nuclei (%): 86% and 80%
  Population Mitotic Cells (%): 40% and 21%
  Population Normal (%): 89% and 90%
  Total Cell Count: 671 and 634
